These results are taken from ChEMBL document CHEMBL4190318 (Eur J Med Chem, 2017).

T1: N-acylethanolamine-hydrolyzing acid amidase (Rattus norvegicus) (UniProt Q5KTC7)
T1 sequence (whole entry): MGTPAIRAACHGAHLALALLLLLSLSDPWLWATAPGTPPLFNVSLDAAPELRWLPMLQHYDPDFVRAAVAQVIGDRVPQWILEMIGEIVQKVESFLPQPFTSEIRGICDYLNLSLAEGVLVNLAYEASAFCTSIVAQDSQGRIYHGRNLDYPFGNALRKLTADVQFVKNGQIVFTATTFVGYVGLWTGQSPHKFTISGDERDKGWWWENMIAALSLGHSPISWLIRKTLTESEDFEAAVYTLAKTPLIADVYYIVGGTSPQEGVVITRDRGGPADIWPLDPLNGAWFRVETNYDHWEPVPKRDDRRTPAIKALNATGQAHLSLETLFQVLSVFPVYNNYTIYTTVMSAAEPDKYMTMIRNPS

T2: N-acylethanolamine-hydrolyzing acid amidase (Rattus norvegicus, UniProt Q5KTC7)
T2 sequence (Q5KTC7 whole entry): T1 sequence (whole entry)

T3: Acid ceramidase (Rattus norvegicus) (UniProt Q6P7S1)
T3 sequence (whole entry): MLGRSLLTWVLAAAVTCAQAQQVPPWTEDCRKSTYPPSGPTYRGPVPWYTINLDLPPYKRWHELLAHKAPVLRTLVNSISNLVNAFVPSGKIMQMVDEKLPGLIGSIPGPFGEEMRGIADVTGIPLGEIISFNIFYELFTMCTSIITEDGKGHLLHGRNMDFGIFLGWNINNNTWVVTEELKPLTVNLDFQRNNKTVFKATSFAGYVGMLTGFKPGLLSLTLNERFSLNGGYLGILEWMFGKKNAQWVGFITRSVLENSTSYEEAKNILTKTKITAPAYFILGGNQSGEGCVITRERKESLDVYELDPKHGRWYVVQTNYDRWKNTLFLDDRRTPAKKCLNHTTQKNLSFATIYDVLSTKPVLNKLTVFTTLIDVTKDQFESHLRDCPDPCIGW

B1: N-acylethanolamine-hydrolyzing acid amidase (Rattus norvegicus), Q5KTC7 (protein)
chain: T1 sequence (whole entry)

Calls of active or inactive are those of the source. The calls are words filed in the database; no cut-off is given here. A value given as a limit tells only on which side of the number the result lay.

Compound in one series: O=C(CCCCCc1cccc(Cl)c1)N1CCOC1=O
Briefly: (§1) Inhibition of rat NAAA expressed in HEK293 cells assessed as Km for substrate in presence of varying concentration of heptadecenoylethanolamide substrate after 30 mins by Michaelis-Menten plot analysis (reference value: 1395 +/- 260 microM). It counts as cell-based.
As usually defined, the Km is the concentration of substrate that gives half-maximal velocity. Regarding B1, the Michaelis constant (Km) was 1280 µM.

Compound in a further series: O=C(CCCCCc1ccc(Cl)cc1)N1CCOC1=O
Described as §1. It counts as cell-based.
For the molecule B1, the Km came out at 1670 µM.

For another series, the target named is T1, N-acylethanolamine-hydrolyzing acid amidase (Rattus norvegicus). Briefly: Inhibition of rat NAAA expressed in HEK293 cells at 50 to 250 nM using heptadecenoylethanolamide as substrate after 30 mins in presence of covalent beta-lactone NAAA inhibitor ARN077 by Yonetani-Theorell plot analysis.
Turning to `O=C(CCCCCc1cccc(Cl)c1)N1CCOC1=O`, the inhibition entry was “Active”.

In the next series the target is T2, N-acylethanolamine-hydrolyzing acid amidase. Briefly: Inhibition of rat NAAA expressed in HEK293 cells using heptadecenoylethanolamide as substrate after 30 mins by HPLC-MS/MS analysis. A digest of the protocol:
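Rat NAAA activity measured against heptadecenoylethanolamide (C17:1 FAE) substrate, with hydrolysis products quantified by LC-MS. IC50 derived by nonlinear regression of concentration-response curves. Runs done in triplicate (n = 3); mean ± SD of three independent experiments.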
In general, IC50 refers to the concentration needed to halve the response being measured. A low value points to inhibition by little substance. Take `O=C(CCCCCc1ccc(F)c(Cl)c1)N1CCOC1=O`: the IC50 was determined as 0.026 µM. In turn, `CSc1cccc(CCCCCC(=O)N2CCOC2=O)c1` yielded an IC50 of 12.8 µM. Against the preceding molecule, the IC50 is about 490-fold higher. The molecule `O=C1OCCN1C(=O)c1ccc(Oc2ccc(O)cc2)cc1` registered an IC50 greater than 20 µM. On the same count and under the same terms, the result for `Cc1ccccc1CCCCCC(=O)N1CCOC1=O` reads greater than 20 µM; that for `COc1cccc(CCCCCC(=O)N2CCOC2=O)c1`, 16.3 µM. In turn, `CCCCCCOc1ccc(C(=O)N2CCOC2=O)cc1` gave an IC50 of 0.64 µM. `Cc1ccc(CCCCCC(=O)N2CCOC2=O)cc1C` returned an IC50 greater than 20 µM.

The molecule `O=C1OCCN1C(=O)c1ccc(OC2CCCC2)cc1` gave an IC50 of 0.12 µM.

In turn, `Cc1ccc(Oc2ccc(C(=O)N3CCOC3=O)cc2)cc1` had an IC50 of 6.4 µM.

`O=C(CCCCCc1cccc(CO)c1)N1CCOC1=O` gave an IC50 greater than 20 µM.

As to `O=C(CCCCCc1ccc(Br)cc1)N1CCOC1=O`, the IC50 came to 8.51 µM. The molecule `Nc1ccc(CCCCCC(=O)N2CCOC2=O)cc1` yielded an IC50 of 15.7 µM.

In turn, `O=C(CCCCCc1cccc(I)c1)N1CCOC1=O` gave an IC50 of 3.12 µM. The molecule `O=C1OCCN1C(=O)c1ccc(OC2CCCCC2)cc1` returned an IC50 of 0.092 µM. For `CCCCOc1ccc(C(=O)N2CCOC2=O)cc1`, the IC50 amounted to 1.34 µM. Against the preceding molecule, the IC50 is about 15-fold higher. For `Nc1cccc(CCCCCC(=O)N2CCOC2=O)c1`, the IC50 is greater than 20 µM.

Molecule `O=C1OCCN1C(=O)c1ccc(OC2CCC(O)CC2)cc1` (stereo unspecified) came in with an IC50 of 0.21 µM. With `CCC(CC)Oc1ccc(C(=O)N2CCOC2=O)cc1`, the IC50 came to 0.48 µM.

Molecule `O=C(CCCCCc1cccc(Br)c1)N1CCOC1=O` had an IC50 of 0.43 µM. `NC(=O)c1cccc(CCCCCC(=O)N2CCOC2=O)c1` returned an IC50 greater than 20 µM. Consider `COc1ccc(CCCCCC(=O)N2CCOC2=O)cc1`, for which the IC50 was greater than 20 µM. On the same count and under the same terms, the result for `O=C(O)c1cccc(CCCCCC(=O)N2CCOC2=O)c1` reads greater than 20 µM. `O=C(CCCCCc1ccc(I)cc1)N1CCOC1=O`: the IC50 was greater than 20 µM. The molecule `O=C(CCCCCc1ccc(C(F)(F)F)cc1)N1CCOC1=O` gave an IC50 of 1.04 µM.

With `Cc1cccc(Oc2ccc(C(=O)N3CCOC3=O)cc2)c1`, the IC50 worked out at 5.21 µM. For `O=C(CCCCCc1ccc(O)c(Cl)c1)N1CCOC1=O`, the IC50 is greater than 20 µM. On the same count and under the same terms, the result for `O=C(CCCCCc1ccc(O)c(F)c1)N1CCOC1=O` reads 0.16 µM; that for `CSc1ccc(CCCCCC(=O)N2CCOC2=O)cc1`, greater than 20 µM; that for `O=C(CCCCCc1ccccc1O)N1CCOC1=O`, greater than 20 µM. Molecule `O=C1OCCN1C(=O)c1ccc(OC2CCOCC2)cc1` displayed an IC50 of 0.33 µM. Molecule `O=C1OCCN1C(=O)c1ccc(Oc2cccc(Cl)c2)cc1` had an IC50 of 7.74 µM.

In turn, `NC(=O)c1ccc(CCCCCC(=O)N2CCOC2=O)cc1` registered an IC50 greater than 20 µM. Still for that read-out and setting: the result for `O=C(CCCCCc1cccc(O)c1)N1CCOC1=O` reads 8.64 µM; that for `O=C(O)c1ccc(CCCCCC(=O)N2CCOC2=O)cc1`, greater than 20 µM. The molecule `O=C(CCCCCc1ccc(Cl)cc1)N1CCOC1=O` registered an IC50 of 4.6 µM. As for `O=C(CCCCCc1ccccc1Cl)N1CCOC1=O`, the IC50 was greater than 20 µM. Molecule `O=C(CCCCCc1ccc(CO)cc1)N1CCOC1=O` displayed an IC50 of 0.19 µM. On the same count and under the same terms, the result for `O=C(CCCCCc1cccc(C(F)(F)F)c1)N1CCOC1=O` reads 0.058 µM.

A further series concerns the target T1, N-acylethanolamine-hydrolyzing acid amidase (Rattus norvegicus). Briefly: Reversible inhibition of rat NAAA expressed in HEK293 cells at 10 fold IC50 preincubated for 10 mins followed by 100 fold dilution using heptadecenoylethanolamide as substrate by HPLC-MS/MS analysis. The class given is cell-based.
With `O=C(CCCCCc1cccc(Cl)c1)N1CCOC1=O`, the inhibition entry was “Active”.

A further series addresses N-acylethanolamine acid amidase (Rattus norvegicus). Briefly: Inhibition of rat N-acylethanolamine acid amidase expressed in HEK293 cells using heptadecenoylethanolamide as substrate after 30 mins by LC-MS analysis.
Take `O=C1OCCN1C(=O)c1ccc(OC2CCCCC2)cc1`: the IC50 came to 0.092 µM.

Regarding `O=C(CCCCCc1ccccc1)N1CCOC1=O`, the IC50 stood at 0.27 µM.

In a further series the target is T3, Acid ceramidase (Rattus norvegicus). Briefly: Inhibition of rat acid ceramidase expressed in HEK293 cells assessed as remaining activity at 20 uM using N-lauroylceramide as substrate after 30 mins by LC-MS analysis (reference value: 100 +/- 21.4 %). The class given is cell-based.
As to `O=C(CCCCCc1cccc(Cl)c1)N1CCOC1=O`, the Activity stood at 85.3%. Take `O=C1OCCN1C(=O)c1ccc(OC2CCCCC2)cc1`: the Activity worked out at 81.7%. On the same count and under the same terms, the result for `O=C(CCCCCc1ccc(O)cc1)N1CCOC1=O` reads 95.1%; that for `O=C(CCCCCc1ccccc1)N1CCOC1=O`, 90.6%.

Compound in another series: O=C(CCCCCc1cccc(Cl)c1)N1CCOC1=O
Briefly: (§2) Inhibition of rat NAAA expressed in HEK293 cells assessed as enzyme Vmax per mg protein in presence of varying concentration of heptadecenoylethanolamide substrate after 30 mins by Michaelis-Menten plot analysis (reference value: 9383 +/- 937 nmol/min). It counts as cell-based.
By Vmax is commonly meant the top rate of the reaction or transport when substrate is in excess. On to B1, for which the Vmax worked out at 2790 nmol/min/mg.

Compound in the next series: O=C(CCCCCc1ccc(Cl)cc1)N1CCOC1=O
The series is described as §2. The class given is cell-based.
As to B1, the Vmax is 9900 nmol/min/mg.

For the next series, the target named is T1, N-acylethanolamine-hydrolyzing acid amidase (Rattus norvegicus). The series can be described thus: Inhibition of rat NAAA expressed in HEK293 cells at 50 to 250 nM using heptadecenoylethanolamide as substrate after 30 mins in presence of non-covalent competitive NAAA inhibitor E8 by Yonetani-Theorell plot analysis. The class given is cell-based.
In the case of `O=C(CCCCCc1cccc(Cl)c1)N1CCOC1=O`, the inhibition result was “Active”.
